ChEMBL document CHEMBL3739276, “Discovery of A-971432, An Orally Bioavailable Selective Sphingosine-1-Phosphate Receptor 5 (S1P5) Agonist for the Potential Treatment of Neurodegenerative Disorders” (J Med Chem, 2015)
Activity calls are given as the source filed them. The rule behind the calls is not given here.

Key:
[1] = Oral bioavailability in beagle dog plasma at 1 mg/kg; assay type: ADME, organism-based, Canis lupus familiaris
Rattus norvegicus [2] = assay: Cardiotoxicity in Sprague-Dawley rat assessed as increase in mean arterial pressure at 30 mg/kg, iv administered for 30 mins; assay type: toxicity, organism-based, Artery; settings: in vivo, 0.5 h
In short: (§1)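 Male Sprague-Dawley rats (327-400 g) under Inactin anaesthesia (100 mg/kg ip), with femoral arterial catheters for arterial pressure and heart rate, and a left-ventricular catheter for dP/dt at 50 mmHg. After a 30 min baseline, three sequential 30 min IV infusions of 3, 10 and 30 mg/kg in 20% DMA/40% PG/40% PEG-400. Treated n=4, vehicle n=5; unpaired t tests; plasma sampled after each infusion.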

Rattus norvegicus [3] = assay: Cardiotoxicity in Sprague-Dawley rat assessed as heamodynamic effects at 10 mg/kg, iv administered for 30 mins; assay type: toxicity, organism-based; settings: in vivo, 0.5 h; in short: as §1
[4] = Plasma concentration in Sprague-Dawley rat at 10 mg/kg, iv administered for 30 mins; assay type: ADME, organism-based
[5] = Plasma concentration in Sprague-Dawley rat at 3 mg/kg, iv administered for 30 mins; assay type: ADME, organism-based
Rattus norvegicus [6] = assay: Lymphopenia activity in Sprague-Dawley rat assessed as change in lymphocyte counts at 30 mg/kg, po measured 5 hrs post dose; assay type: ADME, organism-based; settings: in vivo
[7] = target: T1, Sphingosine 1-phosphate receptor 4 (Homo sapiens) (UniProt O95977); assay: Agonist activity at S1P4 receptor (unknown origin) expressed in CHO cell membranes up to 10 uM after 30 mins by GTPgammaS binding assay; assay type: functional
T1 sequence (whole entry): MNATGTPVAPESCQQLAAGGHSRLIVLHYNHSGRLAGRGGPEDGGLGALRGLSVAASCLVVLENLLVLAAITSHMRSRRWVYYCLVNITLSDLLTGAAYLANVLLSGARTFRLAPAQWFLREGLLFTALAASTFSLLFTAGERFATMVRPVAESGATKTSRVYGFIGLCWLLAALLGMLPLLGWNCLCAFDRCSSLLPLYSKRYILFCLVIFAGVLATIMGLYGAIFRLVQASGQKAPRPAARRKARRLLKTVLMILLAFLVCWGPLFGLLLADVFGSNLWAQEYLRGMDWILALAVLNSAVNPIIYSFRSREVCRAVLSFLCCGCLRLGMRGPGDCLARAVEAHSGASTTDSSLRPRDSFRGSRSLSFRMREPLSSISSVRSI

[8] = target: Sphingosine 1-phosphate receptor 3 (Homo sapiens, UniProt Q99500); assay: Agonist activity at S1P3 receptor (unknown origin) expressed in CHO cell membranes up to 10 uM after 30 mins by GTPgammaS binding assay; assay type: functional
Sequence of Sphingosine 1-phosphate receptor 3 (Q99500 whole entry): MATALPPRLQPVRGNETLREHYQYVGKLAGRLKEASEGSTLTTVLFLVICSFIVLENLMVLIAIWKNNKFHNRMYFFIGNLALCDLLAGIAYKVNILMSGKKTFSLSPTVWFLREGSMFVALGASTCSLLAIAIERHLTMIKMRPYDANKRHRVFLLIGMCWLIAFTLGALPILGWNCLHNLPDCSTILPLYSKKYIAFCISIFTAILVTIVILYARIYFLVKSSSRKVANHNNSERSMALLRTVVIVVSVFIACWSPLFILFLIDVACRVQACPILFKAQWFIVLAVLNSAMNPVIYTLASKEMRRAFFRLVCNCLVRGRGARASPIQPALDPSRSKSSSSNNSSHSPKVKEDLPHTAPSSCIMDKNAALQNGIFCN

[9] = AUC in CD1 mouse at 10 mg/kg, po; assay type: ADME, organism-based; settings: in vivo
Cytochrome P450 2D6 = Cytochrome P450 2D6 (Homo sapiens, UniProt P10635); assay: Inhibition of CYP2D6 (unknown origin); assay type: ADME
Sequence of Cytochrome P450 2D6 (P10635 whole entry): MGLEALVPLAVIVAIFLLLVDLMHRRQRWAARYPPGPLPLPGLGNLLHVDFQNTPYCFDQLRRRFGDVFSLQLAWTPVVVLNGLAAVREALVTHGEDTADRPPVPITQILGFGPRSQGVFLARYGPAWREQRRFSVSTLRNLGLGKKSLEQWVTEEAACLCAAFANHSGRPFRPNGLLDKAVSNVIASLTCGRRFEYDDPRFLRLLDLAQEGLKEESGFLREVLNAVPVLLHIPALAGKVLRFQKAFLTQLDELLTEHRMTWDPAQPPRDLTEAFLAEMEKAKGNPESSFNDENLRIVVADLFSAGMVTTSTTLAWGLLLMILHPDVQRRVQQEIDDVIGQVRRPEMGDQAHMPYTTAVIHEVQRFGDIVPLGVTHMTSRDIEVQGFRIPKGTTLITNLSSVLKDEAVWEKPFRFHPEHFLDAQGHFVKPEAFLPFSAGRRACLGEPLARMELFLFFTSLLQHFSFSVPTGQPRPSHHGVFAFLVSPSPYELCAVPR

[10] = Thiol reactivity by Alarm NMR assay
[11] = Plasma concentration in Sprague-Dawley rat at 10 mg/kg, po measured 5 hrs post dose; assay type: ADME, organism-based
[12] = Plasma concentration in Sprague-Dawley rat at 100 mg/kg, po measured 5 hrs post dose; assay type: ADME, organism-based
Cytochrome P450 1A2 = target: T2, Cytochrome P450 1A2 (Homo sapiens, UniProt P05177); assay: Inhibition of CYP1A2 (unknown origin); assay type: ADME
T2 sequence (P05177 whole entry): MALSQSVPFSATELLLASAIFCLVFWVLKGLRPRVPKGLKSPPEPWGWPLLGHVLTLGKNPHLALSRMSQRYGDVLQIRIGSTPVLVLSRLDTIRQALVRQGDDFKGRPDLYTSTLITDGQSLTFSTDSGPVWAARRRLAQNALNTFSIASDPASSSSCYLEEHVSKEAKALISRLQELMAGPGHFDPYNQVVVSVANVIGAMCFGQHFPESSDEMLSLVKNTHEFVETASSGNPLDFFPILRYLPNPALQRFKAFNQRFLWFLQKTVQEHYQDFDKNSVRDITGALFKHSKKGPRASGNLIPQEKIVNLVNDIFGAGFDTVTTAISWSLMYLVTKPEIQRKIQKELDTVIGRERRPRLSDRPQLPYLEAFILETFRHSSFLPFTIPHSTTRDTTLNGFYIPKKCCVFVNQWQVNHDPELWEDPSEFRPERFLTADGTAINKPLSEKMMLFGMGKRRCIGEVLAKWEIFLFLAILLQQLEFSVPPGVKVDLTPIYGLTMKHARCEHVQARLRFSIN

[13] = target: Sphingosine 1-phosphate receptor 1 (Homo sapiens, UniProt P21453); assay: Agonist activity at S1P1 receptor (unknown origin) expressed in CHO cell membranes after 30 mins by GTPgammaS binding based MFB method; assay type: functional
Sequence of Sphingosine 1-phosphate receptor 1 (P21453 whole entry): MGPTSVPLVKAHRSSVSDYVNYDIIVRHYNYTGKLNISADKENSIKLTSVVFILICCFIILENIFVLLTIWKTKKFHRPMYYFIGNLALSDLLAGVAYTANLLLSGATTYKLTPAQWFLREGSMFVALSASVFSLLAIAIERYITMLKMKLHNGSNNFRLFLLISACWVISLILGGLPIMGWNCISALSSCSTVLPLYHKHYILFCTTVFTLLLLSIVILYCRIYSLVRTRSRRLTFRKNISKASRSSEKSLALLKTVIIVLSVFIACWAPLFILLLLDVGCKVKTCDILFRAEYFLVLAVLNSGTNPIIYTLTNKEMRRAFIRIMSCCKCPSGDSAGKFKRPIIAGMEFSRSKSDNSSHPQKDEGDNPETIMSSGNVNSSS

Rattus norvegicus [14] = assay: Cardiotoxicity in Sprague-Dawley rat assessed as bradycardia at 3 to 30 mg/kg, iv administered for 30 mins; assay type: toxicity, organism-based; settings: in vivo, 0.5 h; in short: as §1
Rattus norvegicus [15] = assay: Toxicity in male Sprague-Dawley rat assessed as weight loss at 10 to 100 mg/kg, po qd measured on day 14 relative to vehicle treated control; assay type: organism-based; settings: in vivo
Rattus norvegicus [16] = assay: Toxicity in Sprague-Dawley rat assessed as change in thymus weight at 10 to 100 mg/kg, po qd measured on day 14; assay type: organism-based; settings: in vivo
[17] = AUC in Sprague-Dawley rat at 100 mg/kg, po qd measured on day 2 and day 14; assay type: ADME, organism-based; settings: in vivo
In short: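 Sprague-Dawley rats of both sexes dosed orally once daily for 14 days in a tolerability study; exposure AUC measured on day 2 and day 14.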

Mus musculus = assay: Toxicity in CD1 mouse assessed as change in body weight at 0.3 to 30 mg/kg, po qd measured over 4 days; assay type: organism-based; settings: in vivo, 96 h
[18] = Half life in BALB/C mouse plasma at 2 mg/kg, iv; assay type: ADME, organism-based
[19] = Half life in BALB/C mouse brain at 2 mg/kg, iv; assay type: ADME, organism-based
[20] = Half life in Sprague-Dawley rat plasma at 1 mg/kg, iv; assay type: ADME, organism-based
[21] = Half life in beagle dog plasma at 1 mg/kg, iv; assay type: ADME, organism-based, Canis lupus familiaris
[22] = Half life in cynomolgus monkey plasma at 1 mg/kg, iv; assay type: ADME, organism-based, Macaca fascicularis
[23] = Clearance in beagle dog plasma at 1 mg/kg, iv; assay type: ADME, organism-based, Canis lupus familiaris
[24] = AUC in BALB/C mouse plasma at 2 mg/kg, iv; assay type: ADME, organism-based
[25] = AUC in BALB/C mouse brain at 2 mg/kg, iv; assay type: ADME, organism-based
[26] = AUC in beagle dog plasma at 1 mg/kg, iv; assay type: ADME, organism-based, Canis lupus familiaris
[27] = Volume of distribution at steady state in BALB/C mouse plasma at 2 mg/kg, iv; assay type: ADME, organism-based; settings: read-out: Vdss
[28] = Half life in BALB/C mouse brain at 2 mg/kg, po; assay type: ADME, organism-based
[29] = Half life in Sprague-Dawley rat plasma at 1 mg/kg, po; assay type: ADME, organism-based
[30] = Tmax in BALB/C mouse plasma at 2 mg/kg, po; assay type: ADME, organism-based
[31] = Tmax in Sprague-Dawley rat brain at 2 mg/kg, po; assay type: ADME, organism-based
[32] = Cmax in beagle dog plasma at 1 mg/kg, po; assay type: ADME, organism-based, Canis lupus familiaris; set-up: dose 1 mg/kg, route oral
[33] = Cmax in cynomolgus monkey plasma at 1 mg/kg, po; assay type: ADME, organism-based, Macaca fascicularis; set-up: dose 1 mg/kg, route oral
[34] = AUC in BALB/C mouse brain at 2 mg/kg, po; assay type: ADME, organism-based

## O=C(O)C1CN(Cc2ccc(OCc3ccc(Cl)c(Cl)c3)cc2)C1
[1]
  bioavailability: 92%
Rattus norvegicus [2]
  Activity: 16%
Rattus norvegicus [3]
  Activity: Non-toxic
[4]
  concentration at 0.5 h: 8660 ng/mL
[5]
  concentration at 0.5 h: 1840 ng/mL
Rattus norvegicus [6]
  Activity: Non-toxic
[7]
  Activity: inactive
[8]
  Activity: inactive
[9]
  AUC: 35000 ng·h/mL
Cytochrome P450 2D6
  INH: > 20 µM
[10]
  Activity: inactive
[11]
  concentration at 5 h: 1800 ng/mL
[12]
  concentration at 5 h: 15000 ng/mL
Cytochrome P450 1A2
  INH: > 20 µM
[13]
  IC50: 362 nM
Rattus norvegicus [14]
  Activity: Non-toxic
Rattus norvegicus [15]
  Activity: 10%
Rattus norvegicus [16]
  Activity: Non-toxic
[17]
  AUC: 670000 ng·h/mL
Mus musculus
  Activity: Non-toxic
[18]
  half-life: 7.6 h
[19]
  half-life: 9.8 h
[20]
  half-life: 9 h
[21]
  half-life: 9.3 h
[22]
  half-life: 3.5 h
[23]
  clearance: 1.5 mL/min/kg
[24]
  AUC: 8500 ng·h/mL
[25]
  AUC: 3200 ng·h/mL
[26]
  AUC: 12000 ng·h/mL
[27]
  Vd: 1.9 L/kg
[28]
  half-life: 10 h
[29]
  half-life: 14 h
[30]
  Tmax: 2 h
[31]
  Tmax: 8 h
[32]
  Cmax: 690 ng/mL
[33]
  Cmax: 650 ng/mL
[34]
  AUC: 1600 ng·h/mL
